Source: PubChem BioAssay
SIAE primary = human SIAE inhibition, primary screen | Q9HAT2 | SIAE FP-Rh probe binding, fluorescence polarization | inhibition, % at 9.66 µM | actives 0.69% (n = 370,000) | AID 1053197;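 active = inhibition above a cutoff: mean of compounds within the control limits plus 3 SD of those, cut at about 17% in these data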;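 also: 0% = plate median of compound wells and 100% = probe without SIAE protein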
TCR-CD3 inh = inhibitors of human TCR-CD3 interaction; TAMRA-labeled TCR probe fluorescence, biochemical; inhibition, % at 9.4 µM; actives 0.37% (n = 360,000); AID 651800; in the data active = inhibition above about 19%;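 also: recombinant mutant TCR 2C K166C tagged with TAMRA read by polarization; 0% = receptor in buffer alone and 100% = receptor with positive control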
rCAG binder = r(CAG) repeat RNA binding; actives 1.3% (n = 370,000); TO-PRO-1 dye displacement fluorescence; AID 651821; inhibition, % at 3 µM;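 active = inhibition above the plate cutoff, the mean of all test compounds on that plate plus 3 SD, cut at about 35% in these data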;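 also: 0% = DMSO alone and 100% = 100 µM mitoxantrone as full dye displacement; higher means more dye released from RNA so lower well fluorescence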
PRMT1 inh = blocks human protein arginine methyltransferase 1 | Q99873 | AID 652257 | recombinant PRMT1, activity-based probe fluorescence polarization | inhibition, % at 2.79 µM | actives 1.3% (n = 370,000);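 active = inhibition above about 21% made by adding two undisclosed values, limit read from the data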
mABHD4 FP = inhibitors of mouse ABHD4; Q8VD66; purified mABHD4, FP-Rh probe fluorescence polarization; inhibition, % at 8.92 µM; actives 0.54% (n = 370,000); AID 720543;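 active = inhibition exceeding the mean over every tested compound plus 3 SD, cut at about 30% in these data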;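 also: 0% = plate median of compound wells and 100% = S159A mutant with DMSO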
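Material: mouse ABHD4 enzyme, wild type; Benchmarks: S159A mutant high control, sample median low control; Buffer or medium: HEPES pH 7.0, NaCl, Pluronic buffer; Signal: fluorescence polarization; Read-out: percent inhibition of probe binding, normalized to plate controls; Timing: pre-incubation 45 min, probe exposure 60 min, at 25 °C; Dosing: 8.92 µM, single dose.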
HTRA1 inh = inhibitors of human serine peptidase HTRA1; Q92743; recombinant HTRA1, FP-rhodamine activity-based probe, fluorescence polarization; inhibition, % at 5.96 µM; actives 0.5% (n = 340,000); in the data active = inhibition above about 36%;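 also: 0% = enzyme with DMSO and 100% = wells lacking enzyme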
Target sequence (Q92743 whole entry, looked up): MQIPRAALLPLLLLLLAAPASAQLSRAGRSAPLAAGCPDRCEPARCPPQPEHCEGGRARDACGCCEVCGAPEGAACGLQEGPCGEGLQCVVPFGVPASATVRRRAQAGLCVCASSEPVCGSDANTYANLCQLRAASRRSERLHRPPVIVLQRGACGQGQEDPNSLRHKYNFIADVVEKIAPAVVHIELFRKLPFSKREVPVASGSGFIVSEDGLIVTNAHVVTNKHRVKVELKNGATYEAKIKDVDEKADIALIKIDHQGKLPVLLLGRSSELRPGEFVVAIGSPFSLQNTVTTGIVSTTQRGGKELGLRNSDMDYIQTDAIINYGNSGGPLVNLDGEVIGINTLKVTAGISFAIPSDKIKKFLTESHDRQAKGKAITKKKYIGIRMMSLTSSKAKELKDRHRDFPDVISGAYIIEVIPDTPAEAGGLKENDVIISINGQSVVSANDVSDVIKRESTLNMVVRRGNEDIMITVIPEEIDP
rCAG binder conf = r(CAG) RNA repeat binding, confirmation | shares compounds with rCAG binder | TO-PRO-1 dye displacement fluorescence | inhibition, % at 3 µM | actives 70% (n = 4,300) | AID 652065;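 active = inhibition above a per-plate cutoff, the mean inhibition of sample wells plus 3 SD, cut at about 35% in these data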;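 also: loss of TO-PRO-1 fluorescence as compound displaces dye from 1x1 AA loop RNA; 0% = DMSO only wells and 100% = 100 µM mitoxantrone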
dCAG dye counter = disrupts DNA CAG TO-PRO-1 complex, flagging rCAG hits | d(CAG) DNA oligo TO-PRO-1 dye displacement, fluorescence | actives 94% (n = 4,300) | AID 652068 | shares compounds with rCAG binder | inhibition, % at 3 µM;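 active = inhibition above its plate's cutoff, the mean test-well inhibition plus 3 SD, cut at about 4.8% in these data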;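 also: 0% = DNA dye mix with DMSO and 100% = 100 µM mitoxantrone; hits displace the dye from DNA and so lower well fluorescence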
dCAG dye DR = DNA CAG dye complex inhibition, dose response counter-screen; actives 20% (n = 250); DNA CAG/GTC duplex TO-PRO-1 dye displacement fluorescence; IC50, µM; shares compounds with rCAG binder; AID 686960; in the data active = IC50 below about 10 µM
* = called active by the depositor. Compounds with a hit are over-represented: about 3.5% of the library has one in this group of screens.

Screening Cc1ccccc1C(=O)N(Cc1ccccn1)CC1CCCO1 (stereo unspecified) returned SIAE primary -1.1, rCAG binder 1.9, PRMT1 inh 1.5 and mABHD4 FP 3.2.
CCc1ccc[n+](-c2[nH]c(=O)sc2/C=N/N=C(\[O-])CCn2c3ccccc3c3ccccc32)c1 was read as SIAE primary -5.4, TCR-CD3 inh -6.2, rCAG binder 7.7, PRMT1 inh 10.7, mABHD4 FP 7.0 and HTRA1 inh 14.5.
`CC1=C(C)CS(=O)N(S(=O)(=O)c2ccccc2)C1` (stereo unspecified) gave SIAE primary -6.8, TCR-CD3 inh 5.0, rCAG binder -0.7, PRMT1 inh 20.4, mABHD4 FP -3.7 and HTRA1 inh -4.7.
Screening COc1ccc(C(=O)NCCSCc2ccccc2Cl)cc1OC returned SIAE primary 3.7, TCR-CD3 inh 4.9, rCAG binder 80.2*, PRMT1 inh -2.2, mABHD4 FP -0.3, HTRA1 inh 0.6, rCAG binder conf 2.6 and dCAG dye counter 0.1.
CSc1nc(=S)c2[nH]c(=S)[nH]c2[nH]1 was read as SIAE primary -17.3, TCR-CD3 inh 7.0, rCAG binder 64.6*, PRMT1 inh 87.8*, mABHD4 FP -2.5, HTRA1 inh 4.9, rCAG binder conf 67.6*, dCAG dye counter 30.3* and dCAG dye DR 9.28*.
Screening O=C(Nc1ccc(S(=O)(=O)N2CCOCC2)cc1)c1cc(-c2ccccc2O)n[nH]1 returned SIAE primary -14.6, TCR-CD3 inh -4.8, rCAG binder 34.9*, PRMT1 inh -0.5, mABHD4 FP -37.1, HTRA1 inh -18.2, rCAG binder conf 23.6 and dCAG dye counter 7.9*.
`O=S(=O)(Nc1nc2ccccc2nc1NCCN1CCOCC1)c1cccc(Cl)c1` gave SIAE primary 5.0, TCR-CD3 inh -4.5, rCAG binder 49.1*, PRMT1 inh -0.2, mABHD4 FP 4.4, HTRA1 inh 9.0, rCAG binder conf 52.5*, dCAG dye counter 10.4* and dCAG dye DR >29.9.
For CCOc1ccc(-n2c(=S)sc3c(=O)[nH]c(SCC(=O)NCc4ccco4)nc32)cc1 the results were SIAE primary 9.7, TCR-CD3 inh 0.9, rCAG binder 47.2*, PRMT1 inh 6.5, mABHD4 FP 7.1, HTRA1 inh -2.5, rCAG binder conf 40.9* and dCAG dye counter 11.8*.
Screening O=S(=O)(Nc1ccccc1)c1ccc(F)cc1 returned SIAE primary -6.0, TCR-CD3 inh 1.6, rCAG binder -4.3, PRMT1 inh 0.0, mABHD4 FP 0.2 and HTRA1 inh -7.0.
Screening Cc1ccc2nc(N/C(=N/S(=O)(=O)c3ccc(F)cc3F)c3ccccc3)sc2c1 returned SIAE primary -4.8, TCR-CD3 inh -7.5, rCAG binder 45.9*, PRMT1 inh 6.3, mABHD4 FP -45.3, HTRA1 inh -16.2, rCAG binder conf 47.7* and dCAG dye counter 14.5*.
`CC(C)(C)c1ccc(C(=O)NCCC(=O)Nc2ccc(S(=O)(=O)Nc3nccs3)cc2)cc1` gave SIAE primary 2.1, TCR-CD3 inh 6.8, rCAG binder 57.2*, PRMT1 inh 0.3, mABHD4 FP -1.4, HTRA1 inh -3.3, rCAG binder conf 54.2* and dCAG dye counter 20.0*.
Screening CC1(C)CC(=O)C(C=Nc2ccc(O)cc2)=C(O)C1 returned SIAE primary -5.7, TCR-CD3 inh 8.1, rCAG binder -1.7, PRMT1 inh 5.4, mABHD4 FP 25.7 and HTRA1 inh 2.3.
For CC(C)CNc1cccc2c1S(=O)(=O)N(Cc1cn(Cc3ccc(F)cc3)nn1)Cc1ccccc1O2 the results were SIAE primary 0.6, rCAG binder 8.3, PRMT1 inh 0.9 and mABHD4 FP 21.7.
COc1ccc(C=NNc2ccc([N+](=O)[O-])cc2S(=O)(=O)Nc2ccccc2C(=O)O)cc1OC was read as SIAE primary -14.3, TCR-CD3 inh 3.0, rCAG binder 90.3*, PRMT1 inh 13.7, mABHD4 FP -2.5, HTRA1 inh -70.2, rCAG binder conf 93.6* and dCAG dye counter 75.0*.
`Cc1ccc(-n2c(Cc3cccs3)nnc2SCC(=O)Nc2cccc3ccccc23)cc1` gave SIAE primary -21.6, rCAG binder 6.6, PRMT1 inh -6.0 and mABHD4 FP -23.4.
`COc1ccc(/C=C2\SC(=S)N(NS(=O)(=O)c3ccc(C)cc3)C2=O)c(OC)c1` gave SIAE primary -15.3, TCR-CD3 inh 8.6, rCAG binder 86.6*, PRMT1 inh 0.8, mABHD4 FP -3.9, HTRA1 inh -63.8, rCAG binder conf 85.3* and dCAG dye counter 57.5*.
For O=[N+]([O-])c1ccccc1/C=C/C=Nn1c(-c2ccc(F)cc2)n[nH]c1=S the results were SIAE primary -5.2, rCAG binder 32.9, PRMT1 inh 12.6 and mABHD4 FP -25.2.
`CN=c1scc(-c2ccccc2F)n1/N=C/c1ccc[nH]1` gave SIAE primary -3.1, TCR-CD3 inh -10.5, rCAG binder 10.5, PRMT1 inh 6.7, mABHD4 FP -1.0 and HTRA1 inh 27.4.
Screening Cc1cccc(S(=O)(=O)NC(=O)C2(C)CCN2C(=O)C2(c3ccc(Cl)cc3)CCC2)c1 (stereo unspecified) returned SIAE primary -1.2, TCR-CD3 inh -2.8, rCAG binder 42.0*, PRMT1 inh -0.4, mABHD4 FP 5.3, rCAG binder conf 41.8* and dCAG dye counter 10.6*.
For Cc1ccccc1S(=O)(=O)N1[C@@H](c2ccc(F)cc2)C(C(=O)O)=CC[C@H]1c1ccc(Cl)cc1 the results were SIAE primary 10.1, TCR-CD3 inh -0.9, rCAG binder 57.8*, PRMT1 inh -0.6, mABHD4 FP 8.2, HTRA1 inh -34.8, rCAG binder conf 72.2*, dCAG dye counter 32.8* and dCAG dye DR inactive.
`COc1ccc(C(=O)N(C)[C@H]2C[C@H]3c4[nH]c5cccc(-c6ccccc6)c5c4CCN3C[C@H]2[C@H](C)O)cc1` gave SIAE primary -0.9, rCAG binder 11.6, PRMT1 inh 4.6 and mABHD4 FP -0.8.
For CCn1c(=O)n2n(c1=O)[C@H]1C[N+](Cc3ccc4c(c3)OCO4)=C(N)NC1=C(C)C2 the results were SIAE primary 6.7, PRMT1 inh 0.2 and mABHD4 FP 1.0.
